Experimental data as given in ChEMBL document CHEMBL4477235, “Evolution of a Novel, Orally Bioavailable Series of PI3Kδ Inhibitors from an Inhaled Lead for the Treatment of Respiratory Disease” (J Med Chem, 2016).
pIC50: −log10 of the molar value. Values after ≈ are worked out from the molar mass of the structure shown. Active and inactive are the calls of the source. The calls are words filed in the database; no cut-off is given here.

Legend:
[1] = target: Tyrosine-protein kinase ITK/TSK (Homo sapiens, UniProt Q08881); assay: Inhibition of ITK (unknown origin)
Sequence of Tyrosine-protein kinase ITK/TSK (Q08881 whole entry): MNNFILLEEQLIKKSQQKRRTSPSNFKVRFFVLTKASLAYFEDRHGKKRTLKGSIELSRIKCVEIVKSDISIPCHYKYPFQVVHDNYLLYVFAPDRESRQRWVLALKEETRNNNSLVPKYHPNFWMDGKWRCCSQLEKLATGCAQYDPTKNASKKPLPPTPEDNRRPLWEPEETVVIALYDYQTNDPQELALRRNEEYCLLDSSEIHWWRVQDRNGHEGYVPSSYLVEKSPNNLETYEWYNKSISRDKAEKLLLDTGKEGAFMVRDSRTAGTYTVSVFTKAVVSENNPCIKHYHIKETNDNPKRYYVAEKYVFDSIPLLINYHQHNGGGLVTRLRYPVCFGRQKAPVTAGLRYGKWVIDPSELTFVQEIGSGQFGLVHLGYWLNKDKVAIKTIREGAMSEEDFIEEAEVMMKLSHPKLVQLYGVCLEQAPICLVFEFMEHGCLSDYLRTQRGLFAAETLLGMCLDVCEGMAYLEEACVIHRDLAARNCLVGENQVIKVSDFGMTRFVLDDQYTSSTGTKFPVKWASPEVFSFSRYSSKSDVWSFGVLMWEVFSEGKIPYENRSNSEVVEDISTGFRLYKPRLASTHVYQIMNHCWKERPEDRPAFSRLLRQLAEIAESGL

[2] = target: Aurora kinase A (Homo sapiens, UniProt O14965); assay: Inhibition of Aurora A (unknown origin)
Sequence of Aurora kinase A (O14965 whole entry): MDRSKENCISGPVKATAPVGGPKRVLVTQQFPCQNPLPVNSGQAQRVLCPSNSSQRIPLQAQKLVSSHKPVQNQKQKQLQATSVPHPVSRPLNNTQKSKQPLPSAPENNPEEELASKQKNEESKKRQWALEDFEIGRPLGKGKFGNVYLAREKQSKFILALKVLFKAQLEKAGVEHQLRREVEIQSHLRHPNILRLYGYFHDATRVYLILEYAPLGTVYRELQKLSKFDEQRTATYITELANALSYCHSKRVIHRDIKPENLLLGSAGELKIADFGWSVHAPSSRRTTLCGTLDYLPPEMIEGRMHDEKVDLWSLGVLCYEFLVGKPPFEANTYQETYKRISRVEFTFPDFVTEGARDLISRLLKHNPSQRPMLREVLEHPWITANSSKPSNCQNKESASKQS

[3] = target: Glycogen synthase kinase-3 beta (Homo sapiens, UniProt P49841); assay: Inhibition of GSK3beta (unknown origin)
[4] = target: Tyrosine-protein kinase BTK (Homo sapiens, UniProt Q06187); assay: Inhibition of BTK (unknown origin)
Sequence of Tyrosine-protein kinase BTK (Q06187 whole entry): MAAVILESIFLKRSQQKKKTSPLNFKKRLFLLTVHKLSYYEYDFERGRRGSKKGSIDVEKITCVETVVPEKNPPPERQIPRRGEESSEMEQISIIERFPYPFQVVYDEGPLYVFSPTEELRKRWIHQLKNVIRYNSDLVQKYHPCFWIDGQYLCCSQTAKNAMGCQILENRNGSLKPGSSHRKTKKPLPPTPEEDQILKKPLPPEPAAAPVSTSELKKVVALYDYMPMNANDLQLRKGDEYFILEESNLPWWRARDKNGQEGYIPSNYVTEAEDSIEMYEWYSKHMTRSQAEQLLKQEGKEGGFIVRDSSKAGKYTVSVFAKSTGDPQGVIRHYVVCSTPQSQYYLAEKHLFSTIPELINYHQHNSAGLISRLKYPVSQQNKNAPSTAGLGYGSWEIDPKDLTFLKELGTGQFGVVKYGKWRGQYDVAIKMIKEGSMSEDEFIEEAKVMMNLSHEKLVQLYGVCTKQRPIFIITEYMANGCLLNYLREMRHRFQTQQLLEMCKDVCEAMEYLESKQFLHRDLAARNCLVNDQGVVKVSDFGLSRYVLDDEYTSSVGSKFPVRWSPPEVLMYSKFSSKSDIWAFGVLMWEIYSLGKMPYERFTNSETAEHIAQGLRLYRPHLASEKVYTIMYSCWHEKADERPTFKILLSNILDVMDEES

[5] = Half life in Brown Norway rat acute OVA model of TH2-driven lung inflammation at 9 mg/kg, po pretreated for 30 mins followed by OVA challenge; format: ADME, organism-based; details: in vivo
[6] = target: 3',5'-cyclic-AMP phosphodiesterase 4B (Homo sapiens, UniProt Q07343); assay: Inhibition of PDE4B (unknown origin)
[7] = Clearance in mouse liver microsomes at 0.5 uM measured up to 30 mins by LC-MS/MS analysis; format: ADME, Microsome; details: 0.5 h
[8] = target: Sphingosine kinase 1 (Homo sapiens, UniProt Q9NYA1); assay: Inhibition of SPHK1 (unknown origin)
Sequence of Sphingosine kinase 1 (Q9NYA1 whole entry): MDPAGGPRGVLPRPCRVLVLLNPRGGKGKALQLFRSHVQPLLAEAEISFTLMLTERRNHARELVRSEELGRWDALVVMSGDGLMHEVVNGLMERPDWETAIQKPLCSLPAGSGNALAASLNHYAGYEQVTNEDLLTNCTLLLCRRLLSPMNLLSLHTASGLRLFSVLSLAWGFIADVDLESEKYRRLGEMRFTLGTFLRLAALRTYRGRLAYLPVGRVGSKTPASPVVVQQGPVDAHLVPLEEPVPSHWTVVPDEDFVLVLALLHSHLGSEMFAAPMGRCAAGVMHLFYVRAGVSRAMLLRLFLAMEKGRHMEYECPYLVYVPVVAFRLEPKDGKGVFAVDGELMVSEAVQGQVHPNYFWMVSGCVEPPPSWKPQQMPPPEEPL

[9] = target: Epidermal growth factor receptor (Homo sapiens, UniProt P00533); assay: Inhibition of EGFR (unknown origin)
[10] = target: Phosphatidylinositol 4-kinase beta (Homo sapiens, UniProt Q9UBF8); assay: Inhibition of PIK4B (unknown origin)
Sequence of Phosphatidylinositol 4-kinase beta (Q9UBF8 whole entry): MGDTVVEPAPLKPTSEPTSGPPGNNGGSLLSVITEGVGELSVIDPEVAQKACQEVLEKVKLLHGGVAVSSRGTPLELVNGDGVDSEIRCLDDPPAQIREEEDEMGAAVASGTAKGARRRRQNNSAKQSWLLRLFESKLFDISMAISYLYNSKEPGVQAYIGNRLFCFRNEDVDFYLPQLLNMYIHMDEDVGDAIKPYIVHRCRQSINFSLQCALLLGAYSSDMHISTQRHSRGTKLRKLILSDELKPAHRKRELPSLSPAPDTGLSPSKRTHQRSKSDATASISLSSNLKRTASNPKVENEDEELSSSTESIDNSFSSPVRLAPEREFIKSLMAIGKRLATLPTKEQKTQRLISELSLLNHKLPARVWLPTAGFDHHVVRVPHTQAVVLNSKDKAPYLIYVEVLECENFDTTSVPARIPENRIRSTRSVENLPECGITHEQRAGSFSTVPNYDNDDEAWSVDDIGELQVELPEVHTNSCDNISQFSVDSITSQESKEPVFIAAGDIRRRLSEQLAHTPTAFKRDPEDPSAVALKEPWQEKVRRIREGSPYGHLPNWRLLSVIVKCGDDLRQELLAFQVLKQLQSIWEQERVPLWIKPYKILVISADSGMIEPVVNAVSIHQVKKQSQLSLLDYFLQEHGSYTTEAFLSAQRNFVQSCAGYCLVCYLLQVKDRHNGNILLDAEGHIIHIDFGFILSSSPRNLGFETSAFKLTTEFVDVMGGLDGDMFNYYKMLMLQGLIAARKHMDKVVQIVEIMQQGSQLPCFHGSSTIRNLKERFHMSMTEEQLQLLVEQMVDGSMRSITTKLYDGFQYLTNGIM

[11] = Clearance in rat liver microsomes at 0.5 uM measured up to 30 mins by LC-MS/MS analysis; format: ADME, Microsome; details: 0.5 h
Outline: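 Rat liver microsomes (0.5 mg protein/mL) prewarmed 10 min at 37 °C, started with NADPH regeneration system. Final compound 0.5 μM. Sampled at 0, 3, 6, 12 and 30 min into acetonitrile with internal standard. Peak area ratios by LC–MS/MS fitted to log-linear decline. Clearance scaled by protein concentration, incubation volume and 52.5 mg microsomal protein/g liver.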

[12] = target: Albumin (Homo sapiens, UniProt P02768); assay: Binding affinity to human serum albumin by HPLC analysis; format: ADME; details: read-out: PB (converted)
Sequence of Albumin (P02768 whole entry): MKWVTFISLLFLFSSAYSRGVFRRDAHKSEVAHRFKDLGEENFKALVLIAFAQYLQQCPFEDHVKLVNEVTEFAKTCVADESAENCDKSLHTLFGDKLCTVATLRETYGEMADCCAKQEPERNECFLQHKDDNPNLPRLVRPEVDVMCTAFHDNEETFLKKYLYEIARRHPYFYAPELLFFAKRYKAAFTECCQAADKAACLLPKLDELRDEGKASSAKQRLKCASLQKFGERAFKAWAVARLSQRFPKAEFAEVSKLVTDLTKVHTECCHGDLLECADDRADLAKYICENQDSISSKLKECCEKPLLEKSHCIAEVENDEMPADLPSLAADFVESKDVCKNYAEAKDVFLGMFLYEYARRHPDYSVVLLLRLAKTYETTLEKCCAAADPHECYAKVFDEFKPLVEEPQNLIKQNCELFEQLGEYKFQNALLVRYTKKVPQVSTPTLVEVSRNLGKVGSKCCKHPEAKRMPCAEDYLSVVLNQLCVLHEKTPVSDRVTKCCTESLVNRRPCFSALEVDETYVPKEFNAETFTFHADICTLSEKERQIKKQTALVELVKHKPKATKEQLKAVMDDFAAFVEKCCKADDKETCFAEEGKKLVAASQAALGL

[13] = target: Tyrosine-protein kinase JAK3 (Homo sapiens, UniProt P52333); assay: Inhibition of JAK3 (unknown origin)
[14] = Oral bioavailability in Sprague-Dawley rat at 3 mg/kg measured up to 7 hrs by LC-MS/MS analysis; format: ADME, organism-based; details: in vivo, 7 h
Outline: (§1)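 Male Sprague Dawley rats, n = 2 per route, were dosed discretely at 3 mg/kg orally or 1 mg/kg intravenously. The dosing solution was DMSO/PEG200/water (5:45:50 v/v/v). Serial tail-vein blood samples were taken over 0–7 h, and parent compound was quantified by LC–MS/MS. Parameters were estimated by noncompartmental analysis.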

[15] = Fraction unbound in Wistar Han rat at 1 mg/kg after 1 hr by HPLC analysis; format: ADME, organism-based; details: in vivo
Outline: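 Unbound concentration at 1 h post-dose estimated by an internal algorithm from binding to HPLC columns coated with HSA and α-glycoprotein.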

[16] = organism: Homo sapiens; assay: Selectivity ratio of IC50 for PI3Kbeta (unknown origin) to IC50 for PI3Kdelta (unknown origin)
Outline: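 Ratio of each isoform's HTRF IC50 to the PI3Kδ HTRF IC50. Enzymes were preincubated 15 min with 4-fold compound dilutions in HEPES pH 7.0, MgCl2, DTT buffer. […] PIP2 was 5 µM for δ and 8 µM for α/β/γ. 60 min reaction, then EDTA quench with GRP-1 PH domain/APC/Eu detection. Four-parameter fit.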

[17] = Kinetic solubility in phosphate buffered saline at pH 7.4 after 1 hr by chemiluminescent nitrogen detection method; format: physicochemical; details: read-out: Kinetic_solubility
Outline: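 The sample was then filtered, and the filtrate was quantified by calibrated flow-injection chemiluminescent nitrogen detection. Standard error was ±30 µM, and the upper limit was 500 µM from the 10 mM stock.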

[18] = target: Mitogen-activated protein kinase kinase kinase 5 (Homo sapiens, UniProt Q99683); assay: Inhibition of ASK1 (unknown origin)
[19] = Clearance in human liver microsomes at 0.5 uM measured up to 30 mins by LC-MS/MS analysis; format: ADME, Microsome; details: 0.5 h
[20] = test system: Rattus norvegicus; assay: Anti-inflammatory activity in Brown Norway rat acute OVA model of TH2-driven lung inflammation assessed as protection against eosinophil recruitment in bronchoalveolar lavage fluid at 3 mg/kg, po pretreated for 30 mins followed by OVA challenge by DAPI staining based flow cytometry; format: functional, organism-based
Outline: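 Male Brown Norway rats (250–300 g) sensitized i.p. with 10 μg OVA plus 20 mg Al(OH)₃ on days 1 and 7. Oral compound given 30 min before intratracheal OVA challenge on day 21 or 28, under isoflurane. BAL taken 48 h post-challenge. Leucocytes counted by flow cytometry, gated on FSC/SSC, with DAPI+ dead cells excluded.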

[21] = Drug uptake in blood of Brown Norway rat acute OVA model of TH2-driven lung inflammation at 9 mg/kg, po pretreated for 30 mins followed by OVA challenge measured 1 hr post dose; format: ADME, organism-based; details: read-out: Drug uptake
Outline: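 Sensitized Brown Norway rats given oral compound 30 min before intratracheal OVA challenge. Blood concentration taken 1 h after dosing, i.e. 30 min after challenge.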

[22] = Drug uptake in Wistar Han rat blood at 1 mg/kg measured 1 hr post dose; format: ADME, organism-based; details: read-out: Drug uptake
[23] = target: Mitogen-activated protein kinase 14 (Homo sapiens, UniProt Q16539); assay: Inhibition of P38alpha (unknown origin)
Sequence of Mitogen-activated protein kinase 14 (Q16539 whole entry): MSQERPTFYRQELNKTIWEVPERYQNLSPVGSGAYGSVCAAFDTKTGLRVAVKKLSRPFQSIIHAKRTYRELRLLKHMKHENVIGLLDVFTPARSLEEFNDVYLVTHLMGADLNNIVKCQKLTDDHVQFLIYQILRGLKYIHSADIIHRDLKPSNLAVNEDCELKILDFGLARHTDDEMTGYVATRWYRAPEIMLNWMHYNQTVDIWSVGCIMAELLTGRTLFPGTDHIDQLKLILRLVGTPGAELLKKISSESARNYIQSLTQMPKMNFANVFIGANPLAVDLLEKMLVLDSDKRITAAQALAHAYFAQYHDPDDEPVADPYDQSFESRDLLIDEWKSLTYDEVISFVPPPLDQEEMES

[24] = target: Inhibitor of nuclear factor kappa-B kinase subunit alpha (Homo sapiens, UniProt O15111); assay: Inhibition of IKK1 (unknown origin)
Sequence of Inhibitor of nuclear factor kappa-B kinase subunit alpha (O15111 whole entry): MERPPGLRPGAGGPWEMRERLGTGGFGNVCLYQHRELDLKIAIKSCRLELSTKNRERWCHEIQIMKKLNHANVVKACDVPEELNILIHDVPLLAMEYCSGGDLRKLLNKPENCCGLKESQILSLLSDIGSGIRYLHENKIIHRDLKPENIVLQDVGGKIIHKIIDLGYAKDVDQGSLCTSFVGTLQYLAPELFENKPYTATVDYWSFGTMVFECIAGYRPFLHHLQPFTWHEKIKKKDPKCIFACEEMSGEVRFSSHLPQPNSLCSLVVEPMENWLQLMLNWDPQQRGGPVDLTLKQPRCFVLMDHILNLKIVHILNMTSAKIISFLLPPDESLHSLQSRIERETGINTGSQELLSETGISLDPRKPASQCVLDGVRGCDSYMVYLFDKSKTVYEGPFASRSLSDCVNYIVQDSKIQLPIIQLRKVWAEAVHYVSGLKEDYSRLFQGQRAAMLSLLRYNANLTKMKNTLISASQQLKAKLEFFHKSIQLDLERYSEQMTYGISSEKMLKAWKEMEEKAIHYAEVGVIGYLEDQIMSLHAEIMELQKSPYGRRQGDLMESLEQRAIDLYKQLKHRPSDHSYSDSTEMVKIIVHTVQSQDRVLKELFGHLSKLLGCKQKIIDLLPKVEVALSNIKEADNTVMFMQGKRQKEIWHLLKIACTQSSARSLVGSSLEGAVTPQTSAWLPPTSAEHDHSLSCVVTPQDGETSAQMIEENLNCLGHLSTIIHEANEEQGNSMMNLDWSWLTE

[25] = target: Phosphatidylinositol 5-phosphate 4-kinase type-2 alpha (Homo sapiens, UniProt P48426); assay: Inhibition of PIP4K2A (unknown origin)
Sequence of Phosphatidylinositol 5-phosphate 4-kinase type-2 alpha (P48426 whole entry): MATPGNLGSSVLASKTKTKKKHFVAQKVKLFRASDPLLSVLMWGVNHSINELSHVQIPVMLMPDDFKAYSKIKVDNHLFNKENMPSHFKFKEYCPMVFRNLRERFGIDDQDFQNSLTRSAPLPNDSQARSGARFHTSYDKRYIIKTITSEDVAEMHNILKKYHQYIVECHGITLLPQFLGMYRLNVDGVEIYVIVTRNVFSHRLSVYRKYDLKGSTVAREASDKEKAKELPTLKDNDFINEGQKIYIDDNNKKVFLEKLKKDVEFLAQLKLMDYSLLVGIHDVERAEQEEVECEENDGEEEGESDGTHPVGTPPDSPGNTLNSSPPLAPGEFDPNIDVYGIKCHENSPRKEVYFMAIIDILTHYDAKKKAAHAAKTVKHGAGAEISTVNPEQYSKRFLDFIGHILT

[26] = Volume of distribution at steady state in Sprague-Dawley rat at 3 mg/kg, po or 1 mg/kg, iv measured up to 7 hrs by LC-MS/MS analysis; format: ADME, organism-based; details: in vivo, read-out: Vdss; outline: as §1
[27] = target: Tyrosine-protein kinase SYK (Homo sapiens, UniProt P43405); assay: Inhibition of SYK (unknown origin)
[28] = AUC(infinity) in Brown Norway rat acute OVA model of TH2-driven lung inflammation at 3 mg/kg, po pretreated for 30 mins followed by OVA challenge; format: ADME, organism-based; design: dose 3 mg/kg, time infinity, route oral; details: in vivo
Outline: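 Male Brown Norway rats weighing 250–300 g were sensitised intraperitoneally with 10 μg OVA plus 20 mg Al(OH)₃ in 1 mL on days 1 and 7. On day 21 or 28 they were challenged intratracheally with 0.2 mL OVA under isoflurane. Compound was dosed orally 30 min before challenge. Blood exposure was measured in the same animals, with the 1 h post-dose concentration also recorded.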

[29] = target: Diacylglycerol kinase zeta (Homo sapiens, UniProt Q13574); assay: Inhibition of DAGK zeta (unknown origin)
[30] = AUC(infinity) in Sprague-Dawley rat at 3 mg/kg, po measured up to 7 hrs by LC-MS/MS analysis; format: ADME, organism-based; design: dose 3 mg/kg, time infinity, route oral; details: in vivo, 7 h
Outline: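 Male Sprague Dawley rats (n = 2/route), oral dose in DMSO/PEG200/water (5:45:50 v/v/v) at 6 mL/kg. Serial tail-vein bleeds over 0–7 h. Parent compound quantified by LC–MS/MS. Parameters from noncompartmental analysis.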

For COc1ncc(-c2cc3c(c(NC(=O)CN4CCOCC4)c2)COC3)cc1NS(C)(=O)=O, the pIC50 [1] was < 5.00, the pIC50 [2] was < 5.00 and the pIC50 [3] was < 5.00. The pIC50 [4] was < 5.00, the half-life [5] was 6.8 h and the pIC50 [6] was < 5.00. For the same molecule, the CLH [7] was < 0.5 mL/min/g, the pIC50 [8] was < 5.00 and the pIC50 [9] was < 5.00. For the same molecule, the pIC50 [10] was < 5.00, the CLH [11] was < 0.5 mL/min/g and the fraction unbound [12] was 0.36. The pIC50 [13] was < 5.00, the F [14] was 54% and the “Drug uptake(free)” value [15] was 0.089 µM. The Ratio IC50 [16] was 63, the solubility kinetic at 1 h [17] was 185 µg/mL (≈ 400 µM) and the pIC50 [18] was < 5.00. The CLH [19] was < 0.5 mL/min/g, the Activity [20] was “Active” and the concentration at 1 h [21] was 1270 nM. The concentration at 1 h [22] was 520 nM, the pIC50 [23] was < 5.00 and the pIC50 [24] was < 5.00. The pIC50 [25] was < 5.00, the Vd [26] was 1.1 L/kg and the pIC50 [27] was < 5.00. For the same molecule, the AUC(0-inf) [28] was 454 ng·h/mL, the pIC50 [29] was < 5.00 and the AUC [30] was 673 ng·h/mL.
